Sampled rows, rich in hits. Any-hit rate of the full collection: about 1.8%.
CHRM5 PAM = CHRM5 positive allosteric modulation; hit rate 0.3% among 360,000; CHO-K1 hM5, Fluo-8 calcium, ACh EC20 PAM; 0% = ACh EC20, 100% = ACh EC100; P08912; activation, % at 3 µM;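 active means activation above the run cutoff, the mean activation of all test compounds plus 3 SD, cut at about 18% in these data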
Target sequence (P08912 whole entry, looked up): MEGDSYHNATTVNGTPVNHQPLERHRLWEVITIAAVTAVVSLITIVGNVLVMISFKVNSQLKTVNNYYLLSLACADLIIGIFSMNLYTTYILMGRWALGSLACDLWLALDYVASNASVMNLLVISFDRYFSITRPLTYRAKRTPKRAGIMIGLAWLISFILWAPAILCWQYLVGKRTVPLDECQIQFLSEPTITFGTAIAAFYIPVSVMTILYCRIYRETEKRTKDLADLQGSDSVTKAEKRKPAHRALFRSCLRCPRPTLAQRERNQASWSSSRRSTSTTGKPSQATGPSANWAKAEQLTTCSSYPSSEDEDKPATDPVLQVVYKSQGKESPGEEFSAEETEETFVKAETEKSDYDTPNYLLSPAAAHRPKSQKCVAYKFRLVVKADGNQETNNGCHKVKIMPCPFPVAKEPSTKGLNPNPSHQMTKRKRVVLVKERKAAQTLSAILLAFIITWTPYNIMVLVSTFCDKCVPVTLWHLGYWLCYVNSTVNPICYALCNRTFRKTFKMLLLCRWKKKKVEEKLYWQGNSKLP
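Measured by: Fluo-8 calcium fluorescence; material: human M5 receptor in CHO-K1 cells; schedule: Post-acetylcholine fluorescence recording 140 s; benchmarks: low control EC20 acetylcholine (0%), high control EC100 acetylcholine (100%); read-out: Max/basal fluorescence ratio as % of EC20–EC100 ACh window; compound: single dose, 3 µM nominal final test concentration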
M4 antag = antagonists of human muscarinic M4 receptor (CHRM4); inhibition, % at 3 µM; hit rate 0.73% among 360,000; P08173; CHO-hM4 cells, ACh EC80, Fluo-8 calcium fluorescence;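 active means inhibition above its plate's cutoff, the mean inhibition of sample wells plus 3 SD, cut at about 27% in these data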;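 further: 0% = acetylcholine EC80 with DMSO and 100% = DMSO without agonist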
CHRM4 PAM = potentiates acetylcholine response at human M4 receptor; hit rate 0.4% among 360,000; P08173; CHO-K1 hM4/Gqi5, Fluo-8 calcium fluorescence, ACh EC20; 0% = ACh EC20, 100% = maximal ACh; AID 624126; activation, % at 3 µM;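 active means activation above its plate's cutoff, the mean activation of sample wells plus 3 SD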
CHRM4 agonist = agonists of human muscarinic M4 receptor (CHRM4); CHO-K1 hM4/Gqi5, Fluo-8 calcium fluorescence; vehicle 0%, full acetylcholine response 100%; activation, % at 3 µM; P08173; hit rate 0.14% among 360,000; AID 624127;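 active means activation above the run mean over all test wells plus 3 SD, cut at about 32% in these data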;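 further: peak over basal fluorescence ratio per well then scaled between controls; 0% = DMSO wells and 100% = acetylcholine at EC100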
CHRM5 agonist = CHRM5 agonism in calcium assay. activation, % at 3 µM. hit rate 0.19% among 360,000. CHO-K1 hM5 cells, Fluo-8 calcium fluorescence; 0% DMSO wells, 100% maximal acetylcholine response. P08912. AID 624037;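 active means activation above the run's mean over test compounds plus 3 SD, cut at about 23% in these data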;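 further: signal is peak over basal fluorescence ratio across the kinetic read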
CHRM5 antagonist = CHRM5 antagonism in calcium assay; inhibition, % at 3 µM; CHO-hM5 cells, Fluo-8 calcium fluorescence, ACh EC80; hit rate 0.59% among 360,000; P08912; AID 624040;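 active means inhibition above a per-plate cutoff, the mean of that plate's test compounds plus 3 SD, cut at about 27% in these data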;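 further: 0% = acetylcholine EC80 with DMSO and 100% = DMSO without agonist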
Starred values were filed as active, the others as inactive.

SMILES	CHRM5 PAM	M4 antag	CHRM4 PAM	CHRM4 agonist	CHRM5 agonist	CHRM5 antagonist
CCn1c(SCC(=O)N2CCCC2)nc2c(c1=O)SC(C)C2 (configuration not stated)	-14	84*	-16	-1	0	4
O=C(Nc1ccc(S(=O)(=O)N2CCOCC2)cc1)c1cc(-c2cc(Cl)ccc2O)n[nH]1	-20	24	-37	20	3	29*
CN(C)CC(c1ccccc1)c1ccccc1	-6	3	-2	0	-19	14
CC(C)(C)c1ccc(NC(=O)c2c(F)cccc2Cl)cc1	-10	-10	-11	-1	-5	11
CN(C)CC(=O)N[C@@H]1CC[C@@H](CC(=O)NCCN2CCCCC2)O[C@@H]1CO	20*	-9	3	1	0	-18
COc1cccc(C(=O)OCC(=O)Nc2sc3c(c2C(N)=O)CCC3)c1O	-1	2	3	4	2	-2
NC(=O)c1ccsc1NC(=O)COC(=O)CSc1ccc(Cl)cc1	-20	16	-18	16	4	32*
CCC(=O)Nc1ccc2c(c1)N(C(C)=O)c1ccccc1CC2	-2	4	-2	1	1	2
CCC(C)NC(=O)C(NS(=O)(=O)c1cccc2nsnc12)c1ccccc1 (configuration not stated)	35*	-15	5	1	-9	-2
COCc1cc(C)c2c(N)c(C#N)sc2n1	6	9	34*	1	0	3
CN1C(=O)/C(=C/c2ccccc2OCc2cccc(F)c2)N(C)C1=S	-18	65*	-23	-1	-5	45*
CC1=C(C(=O)OC2CCCCCC2)C(c2ccc(C)o2)C2=C(CCCC2=O)N1 (configuration not stated)	4	-4	3	2	-4	-6
COC(=O)c1c(-c2ccccc2)csc1N	2	12	-5	3	-1	0
Nc1c(C(=O)NCc2ccc3c(c2)OCO3)c2nc3ccccc3nc2n1CCCN1CCOCC1	-2	4	-1	9	0	13
CCc1c(N)nc(N)nc1Nc1ccc(C)c(C)c1	-12	-17	7	4	2	4
O=C(NCCc1ccccc1)C(=O)c1cn(CC(=O)N2CCCC2)c2ccccc12	-10	5	7	5	-3	27*
O=S(=O)(Nc1c(F)cccc1F)c1ccc(Cl)nc1	-1	-8	3	1	2	9
CCN(CCO)C(=O)C(c1ccccc1)c1ccccc1	5	4	11	0	-3	-6
Cc1noc(C)c1CSCC(=O)N1CCN(c2ccc([N+](=O)[O-])cc2)CC1	-25	18	-16	18	2	29*
COc1ccc(N2CCN(S(=O)(=O)c3ccc(OC)cc3)CC2)cc1	-4	-3	-7	3	2	6
CCn1nc(C(=O)OCC(=O)c2ccc(F)cc2)c2ccccc2c1=O	-4	-8	28*	7	-5	-7
O=C1/C(=C\c2ccc(Cl)c(Cl)c2)CN(C(=O)CCN2CCOCC2)C/C1=C/c1ccc(Cl)c(Cl)c1	-1	43*	-7	6	8	17
COc1ccc(N2CCN(CC(=O)NC(C)c3ccccc3)CC2)cc1 (configuration not stated)	8	-3	2	0	-1	4
COc1ccc2c(C)cc(=O)[nH]c2c1	40*	-12	23*	1	-3	-14
C#Cc1cccc(Nc2nc(NCCOC)nc3ccsc23)c1	-11	14	-11	18	5	16
SMILES	CHRM5 PAM	M4 antag	CHRM4 PAM	CHRM4 agonist	CHRM5 agonist	CHRM5 antagonist
COc1ccc(C(O)(CCN2CCCCC2)C2CCCCC2)cc1 (configuration not stated)	-23	75*	-20	0	-11	64*
C[N+](C)(C)c1ccc(/C=N/Nc2nc(Cl)c(C#N)c(Cl)c2Cl)cc1	-5	1	-1	3	32*	-4
COc1ccc(C(=O)O/N=C2\CCS(=O)(=O)c3sccc32)cc1	-20	-1	-8	4	-4	36*
OC(CCN1CCCCC1)(c1ccccc1)C1C[C@@H]2C=C[C@H]1C2 (some centres not stated)	-18	99*	-17	1	-1	98*
CCOC(=O)c1c(S(=O)(=O)Nc2ccc(C)cn2)c(C)n(C)c1C	0	7	0	0	-4	-1
O=C(O)c1cc([N+](=O)[O-])c(Sc2nc3ccccc3[nH]2)c([N+](=O)[O-])c1	3	10	-2	1	-2	5
O=C(CCCCCn1c(=S)[nH]c2cc3c(cc2c1=O)OCO3)N1CCN(Cc2ccccc2)CC1	-2	2	-6	5	-3	5
O=C(NNC1=NCCCCC1)c1cccc([N+](=O)[O-])c1	19*	-3	10	1	1	-9
CC(C)n1nc(C(=O)NNC(=O)c2ccncc2)c2ccccc2c1=O	1	-8	23*	-2	4	0
c1ccc(Cn2nnnc2-c2ccco2)cc1	14	4	37*	1	0	-20
CC(O)(c1cccc(F)c1)c1nc(-c2cccc(C#N)c2)cs1 (configuration not stated)	-7	-11	2	2	-1	7
O=C(NC1CCCCC1)C(=S)N1CCOCC1	-2	0	4	0	0	18
O=S(=O)(c1ccccc1F)N1CCN(CCc2ccccc2)CC1	-4	101*	-18	-2	-3	-4
CCCCCCC[N+](CC)(CC)CCCCc1ccc(Cl)cc1	-18	38*	-14	0	-2	22
COc1ccc(NC(=O)CCNC(=O)c2ccc([N+](=O)[O-])cc2)cc1S(=O)(=O)N1CCCCC1	4	-14	22*	0	3	-2
CSc1ccccc1NC(=O)CSCc1nc2sc(C)c(C)c2c(=O)[nH]1	4	8	-2	1	2	-4
Cc1ccc(N=N/C(=C\O)C(=O)c2ccc(Cl)cc2)cc1	10	-8	15	0	0	-7
COc1ccc(C2NC(=S)N3C(c4ccc(OC)cc4)NC(=S)N23)cc1 (configuration not stated)	-2	-2	17	1	-5	0
O=C(CN1CCN(C(=O)C2CCCO2)CC1)Nc1ccc(Br)cc1 (configuration not stated)	4	1	-5	1	-3	-8
CCc1cc(=O)oc2cc(OCC(=O)O)c(Cl)cc12	20*	12	5	1	-9	-8
